In ChEMBL document CHEMBL3227923, “Conformational analysis of podophyllotoxin and its congeners. Structure--activity relationship in microtubule assembly” (J Med Chem, 1979):

Species on record: Gallus gallus
Assay: Inhibition of chicken brain microtubule polymerization after 30 mins
Procedure, shortened: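 Chicken brain microtubule assembly in vitro at 37 °C and neutral pH over a 30-min incubation. ID50 is the drug concentration giving 50% inhibition of assembly, averaged from triplicate experiments (standard deviation <15%).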

| Compound | ID50 [µM] |
| --- | --- |
| COc1cc([C@@H]2c3cc4c(cc3[C@H](O)[C@H]3COC(=O)[C@H]23)OCO4)cc(OC)c1OC | 0.6 |
| COc1cc([C@@H]2c3cc4c(cc3[C@H](O)[C@H]3COC[C@H]23)OCO4)cc(OC)c1OC | 1 |
| COc1cc([C@@H]2c3cc4c(cc3C[C@H]3CCC[C@@H]32)OCO4)cc(OC)c1OC | 5 |
| COc1cc([C@@H]2c3cc4c(cc3[C@H](O)[C@H]3CSC[C@H]23)OCO4)cc(OC)c1OC | 10 |
| COc1cc([C@@H]2c3cc4c(cc3[C@H](O)[C@H]3CS(=O)(=O)C[C@H]23)OCO4)cc(OC)c1OC | > 100 |
| COc1cc([C@@H]2c3cc4c(cc3C[C@H]3CSC[C@@H]32)OCO4)cc(OC)c1OC | 10 |
| COc1cc([C@@H]2c3cc4c(cc3[C@@H](O)[C@H]3COC(=O)[C@H]23)OCO4)cc(OC)c1OC | 5 |
| COc1cc([C@@H]2c3cc4c(cc3C[C@H]3CS(=O)(=O)C[C@@H]32)OCO4)cc(OC)c1OC | > 100 |
| COc1cc([C@@H]2c3cc4c(cc3C[C@H]3COC(=O)[C@@H]32)OCO4)cc(OC)c1OC | 0.5 |
| COc1cc([C@@H]2c3cc4c(cc3C[C@H]3COC[C@@H]32)OCO4)cc(OC)c1OC | 0.8 |
| COc1cc([C@@H]2c3cc4c(cc3[C@H](O)[C@H]3COC(=O)[C@@H]23)OCO4)cc(OC)c1OC | 30 |
